Experimental data taken from ChEMBL document CHEMBL1828561, “Identification of a potent and selective free fatty acid receptor 1 (FFA1/GPR40) agonist with favorable physicochemical and in vitro ADME properties” (J Med Chem, 2011).
Activity calls are given as the source filed them.

Experiments:
1321-N1 [1] = experiment: Selectivity for human FFA1 receptor expressed in human 1321N1 cells over 5HT2A receptor; format: cell-based
1321-N1 [2] = experiment: Selectivity for human FFA1 receptor expressed in human 1321N1 cells over 5HT3 receptor; format: cell-based
1321-N1 [3] = experiment: Selectivity for human FFA1 receptor expressed in human 1321N1 cells over 5HT7 receptor; format: cell-based
1321-N1 [4] = experiment: Selectivity for human FFA1 receptor expressed in human 1321N1 cells over VPAC1 receptor; format: cell-based
1321-N1 [5] = experiment: Selectivity for human FFA1 receptor expressed in human 1321N1 cells over V1a receptor; format: cell-based
1321-N1 [6] = experiment: Selectivity for human FFA1 receptor expressed in human 1321N1 cells over Kv channel; format: cell-based
1321-N1 [7] = experiment: Selectivity for human FFA1 receptor expressed in human 1321N1 cells over SKCa channel; format: cell-based
1321-N1 [8] = experiment: Selectivity for human FFA1 receptor expressed in human 1321N1 cells over norepinephrine transporter; format: cell-based
1321-N1 [9] = experiment: Selectivity for human FFA1 receptor expressed in human 1321N1 cells over 5HT transporter; format: cell-based
[10] = Aqueous solubility of the compound in PBS at pH 7.4; format: physicochemical
Summary of the method: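 Solubility measured in PBS at pH 7.4.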

[11] = Plasma protein binding in human; format: ADME, cell-free; settings: read-out: PPB (converted)
Liver = experiment: Metabolic stability in human liver S9 fraction; format: ADME, subcellular
CYP2C9 = CYP2C9 (Homo sapiens, UniProt P11712); experiment: Inhibition of CYP2C9 at 10 uM; format: ADME
CYP2C19 = CYP2C19 (Homo sapiens, UniProt P33261); experiment: Inhibition of CYP2C19 at 10 uM; format: ADME
CYP2D6 = CYP2D6 (Homo sapiens, UniProt P10635); experiment: Inhibition of CYP2D6 at 10 uM; format: ADME
[12] = Permeability across methotrexate treated human HT-29 cells assessed as compound recovery; format: ADME, cell-based; settings: read-out: Activity
Summary of the method: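 HT29-MTX mucus-producing cells, passage 32, grown 23 days (TEER > 750 Ω cm²). Compound at 100 μM (10 mM DMSO stock diluted 1:100 in buffer). […] Non-permeated drug measured for recovery. Monolayer integrity checked by 20 μM carboxyfluorescein after 1 h and TEER.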

[13] = molecular target: T1, Free fatty acid receptor 1 (Homo sapiens, UniProt O14842); experiment: Agonist activity at human FFA1 receptor expressed in human HEK293 assessed as movement of cellular constitiuent by DMR assay; format: functional, cell-based
Summary of the method: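 FFA1-HEK cells (doxycycline-inducible FLAG-hFFA1, HEK293), 15 000/well on fibronectin-coated 384-well Epic plates, 20–24 h culture. Washed in HBSS/20 mM HEPES, equilibrated 1 h at 28 °C, baseline read, compound added.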

[14] = molecular target: T1, Free fatty acid receptor 1; experiment: Agonist activity at human FFA1 receptor expressed in human HEK293 assessed as accumulation of IP1 by time-resolved fluorescence assay; format: functional, cell-based
Summary of the method: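 Doxycycline-inducible FLAG-tagged human FFA1 in Flp-In T-Rex HEK293 cells, 100 000 cells/well (384-well). 20 min at 37 °C, then ligands in HBSS/10 mM HEPES/50 mM LiCl for 30 min. HTRF IP1 kit (d2 conjugate, Eu cryptate anti-IP1), 60 min at room temperature. 665/620 nm ratio expressed as ΔF%, normalized to maximal response at 10 μM of the reference agonist; n = 5.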

[15] = molecular target: Free fatty acid receptor 1 (Rattus norvegicus) (UniProt Q8K3T4); experiment: Agonist activity at FFA1 receptor in rat INS-1E cells assessed as movement of cellular constitiuent by DMR assay; format: functional, cell-based
Summary of the method: (§1)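 Label-free DMR on an Epic optical biosensor. Rat INS-1E cells, 30 000/well on fibronectin-coated 384-well sensor plates, cultured 20–24 h to confluence. Washed in HBSS/20 mM HEPES and equilibrated 1 h at 28 °C. Baseline read, compound added, wavelength shift (pm) monitored ≥5000 s. Antagonist line: 0.3 μM agonist with the FFA1 antagonist over a concentration range, pIC50 derived, n = 4.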

[16] = molecular target: Free fatty acid receptor 1 (Rattus norvegicus) (UniProt Q8K3T4); experiment: Agonist activity at FFA1 receptor in rat INS-1E cells assessed as movement of cellular constitiuent at 0.3 uM by DMR assay in the presence of trans-1-oxo-3-(4-phenoxyphenyl)-2-propyl-1,2,3,4-tetrahydroisoquinoline-4-carboxylic acid; format: functional, cell-based; summary of the method: as §1
[17] = molecular target: Free fatty acid receptor 1 (Rattus norvegicus) (UniProt Q8K3T4); experiment: Agonist activity at FFA1 receptor in rat INS-1E cells assessed as increase in glucose-stimulated insulin production at 10 uM after 1 hr by radioimmunoassay in presence of 12 mM glucose; format: functional, cell-based
Summary of the method: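 Rat INS-1E cells seeded at 100 000 cells/mL in 24-well plates for 2 days. Incubated 1 h at 37 °C in pH 7.4 HEPES-bicarbonate saline with 1 mM CaCl2 and 0.5 g/L fatty-acid-free BSA plus test substance. Secreted insulin and acid-ethanol-extracted content measured by radioimmunoassay. Mean ± SE, n = 8.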

[18] = Octanol-water partition coefficient, log D of the compound at pH 7.4 by HPLC analysis; format: physicochemical
Summary of the method: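 Distribution between n-octanol and water (PBS), pH 7.4, determined experimentally.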

1321-N1 [19] = experiment: Selectivity for human FFA1 receptor expressed in human 1321N1 cells over PPARgamma receptor; format: cell-based
1321-N1 [20] = experiment: Selectivity for human FFA1 receptor expressed in human 1321N1 cells over A1 receptor; format: cell-based
1321-N1 [21] = experiment: Selectivity for human FFA1 receptor expressed in human 1321N1 cells over A2A receptor; format: cell-based
1321-N1 [22] = experiment: Selectivity for human FFA1 receptor expressed in human 1321N1 cells over A3 receptor; format: cell-based
1321-N1 [23] = experiment: Selectivity for human FFA1 receptor expressed in human 1321N1 cells over beta1 receptor; format: cell-based
1321-N1 [24] = experiment: Selectivity for human FFA1 receptor expressed in human 1321N1 cells over CCK1 receptor; format: cell-based
1321-N1 [25] = experiment: Selectivity for human FFA1 receptor expressed in human 1321N1 cells over […]; format: cell-based
1321-N1 [26] = experiment: Selectivity for human FFA1 receptor expressed in human 1321N1 cells over CXCR2 receptor; format: cell-based
1321-N1 [27] = experiment: Selectivity for human FFA1 receptor expressed in human 1321N1 cells over CCR1 receptor; format: cell-based
1321-N1 [28] = experiment: Selectivity for human FFA1 receptor expressed in human 1321N1 cells over H1 receptor; format: cell-based
1321-N1 [29] = experiment: Selectivity for human FFA1 receptor expressed in human 1321N1 cells over H2 receptor; format: cell-based
1321-N1 [30] = experiment: Selectivity for human FFA1 receptor expressed in human 1321N1 cells over MT1 receptor; format: cell-based
1321-N1 [31] = experiment: Selectivity for human FFA1 receptor expressed in human 1321N1 cells over M3 receptor; format: cell-based
1321-N1 [32] = experiment: Selectivity for human FFA1 receptor expressed in human 1321N1 cells over NK2 receptor; format: cell-based
1321-N1 [33] = experiment: Selectivity for human FFA1 receptor expressed in human 1321N1 cells over NK3 receptor; format: cell-based
1321-N1 [34] = experiment: Selectivity for human FFA1 receptor expressed in human 1321N1 cells over NTS1 receptor; format: cell-based
1321-N1 [35] = experiment: Selectivity for human FFA1 receptor expressed in human 1321N1 cells over Mu receptor; format: cell-based
1321-N1 [36] = experiment: Selectivity for human FFA1 receptor expressed in human 1321N1 cells over NOP receptor; format: cell-based
1321-N1 [37] = experiment: Selectivity for human FFA1 receptor expressed in human 1321N1 cells over 5HT1A receptor; format: cell-based

Free fatty acid receptor 1 (Rattus norvegicus), sequence (Q8K3T4 whole entry): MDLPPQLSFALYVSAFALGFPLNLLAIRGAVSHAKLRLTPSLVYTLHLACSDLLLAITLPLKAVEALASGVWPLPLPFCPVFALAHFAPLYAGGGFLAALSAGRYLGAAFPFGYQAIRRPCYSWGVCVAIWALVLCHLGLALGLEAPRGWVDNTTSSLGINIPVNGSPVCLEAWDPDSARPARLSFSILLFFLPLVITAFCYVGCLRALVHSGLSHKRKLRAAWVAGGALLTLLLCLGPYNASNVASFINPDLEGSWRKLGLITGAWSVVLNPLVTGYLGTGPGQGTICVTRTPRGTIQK
T1 sequence (O14842 whole entry): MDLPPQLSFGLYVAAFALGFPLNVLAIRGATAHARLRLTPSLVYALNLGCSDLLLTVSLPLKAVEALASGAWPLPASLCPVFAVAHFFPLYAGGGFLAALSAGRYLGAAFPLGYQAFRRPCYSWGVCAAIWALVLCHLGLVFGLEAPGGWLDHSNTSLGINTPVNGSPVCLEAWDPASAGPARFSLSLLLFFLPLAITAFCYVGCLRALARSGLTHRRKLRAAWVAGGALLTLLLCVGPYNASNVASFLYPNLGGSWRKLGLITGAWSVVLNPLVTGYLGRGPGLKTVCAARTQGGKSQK
CYP2C9, sequence (P11712 whole entry): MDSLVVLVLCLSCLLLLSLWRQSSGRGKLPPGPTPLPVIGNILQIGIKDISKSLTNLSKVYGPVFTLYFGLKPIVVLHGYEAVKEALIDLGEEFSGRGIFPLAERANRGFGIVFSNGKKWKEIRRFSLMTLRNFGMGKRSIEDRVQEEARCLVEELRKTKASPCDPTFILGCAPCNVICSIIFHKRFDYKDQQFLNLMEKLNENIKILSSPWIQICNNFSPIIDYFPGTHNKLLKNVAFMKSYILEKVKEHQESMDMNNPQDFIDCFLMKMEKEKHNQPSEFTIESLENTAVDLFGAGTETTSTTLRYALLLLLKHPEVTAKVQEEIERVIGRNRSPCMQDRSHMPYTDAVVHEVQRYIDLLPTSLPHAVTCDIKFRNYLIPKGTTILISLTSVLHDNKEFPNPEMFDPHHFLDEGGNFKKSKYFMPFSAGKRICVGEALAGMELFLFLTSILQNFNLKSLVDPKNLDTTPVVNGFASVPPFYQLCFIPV
CYP2D6, sequence (P10635 whole entry): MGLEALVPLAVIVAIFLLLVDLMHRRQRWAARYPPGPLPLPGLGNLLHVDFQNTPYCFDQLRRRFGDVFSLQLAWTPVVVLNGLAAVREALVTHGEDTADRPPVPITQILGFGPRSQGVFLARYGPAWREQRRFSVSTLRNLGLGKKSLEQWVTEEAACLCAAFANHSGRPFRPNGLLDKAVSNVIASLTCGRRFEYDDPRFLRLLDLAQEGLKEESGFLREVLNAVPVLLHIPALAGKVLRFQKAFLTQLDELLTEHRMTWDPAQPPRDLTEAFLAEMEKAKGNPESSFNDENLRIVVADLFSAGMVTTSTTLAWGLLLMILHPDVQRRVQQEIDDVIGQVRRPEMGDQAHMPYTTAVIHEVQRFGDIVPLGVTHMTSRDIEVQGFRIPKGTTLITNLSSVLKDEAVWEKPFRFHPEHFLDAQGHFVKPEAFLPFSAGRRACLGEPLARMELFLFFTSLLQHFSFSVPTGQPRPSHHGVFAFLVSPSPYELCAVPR
CYP2C19, sequence (P33261 whole entry): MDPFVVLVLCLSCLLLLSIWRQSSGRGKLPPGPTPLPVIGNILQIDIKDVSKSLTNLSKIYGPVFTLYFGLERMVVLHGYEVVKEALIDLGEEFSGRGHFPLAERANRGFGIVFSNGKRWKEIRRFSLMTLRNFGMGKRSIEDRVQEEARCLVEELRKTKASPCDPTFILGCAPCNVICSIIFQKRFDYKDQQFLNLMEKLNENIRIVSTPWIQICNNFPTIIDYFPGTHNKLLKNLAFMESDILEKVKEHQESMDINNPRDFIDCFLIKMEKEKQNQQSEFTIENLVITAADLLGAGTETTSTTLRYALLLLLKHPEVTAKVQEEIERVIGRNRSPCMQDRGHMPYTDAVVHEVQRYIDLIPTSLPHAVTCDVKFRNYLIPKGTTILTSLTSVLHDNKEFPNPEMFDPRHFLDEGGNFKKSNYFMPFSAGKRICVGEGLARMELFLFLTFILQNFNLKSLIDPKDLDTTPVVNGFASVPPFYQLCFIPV

O=C(O)CCc1ccc(C#Cc2cc(Cl)nc(Cl)c2)cc1
-7%: inhibition at 10 µM (CYP2C19)
60%: Activity [17]
0.031: fraction unbound [11]
1.97: logD [18]
199 µM: solubility [10]
active: Activity [13] | Activity [14] | Activity [15]
97%: Stability (Liver)
5%: inhibition at 10 µM (CYP2D6)
-4%: inhibition at 10 µM (CYP2C9)
> 100: Selectivity ratio (1321-N1 [1]) | Selectivity ratio (1321-N1 [2]) | Selectivity ratio (1321-N1 [3]) | Selectivity ratio (1321-N1 [4]) | Selectivity ratio (1321-N1 [5]) | Selectivity ratio (1321-N1 [6]) | Selectivity ratio (1321-N1 [7]) | Selectivity ratio (1321-N1 [8]) | Selectivity ratio (1321-N1 [9]) | Selectivity ratio (1321-N1 [19]) | Selectivity ratio (1321-N1 [20]) | Selectivity ratio (1321-N1 [21]) | Selectivity ratio (1321-N1 [22]) | Selectivity ratio (1321-N1 [23]) | Selectivity ratio (1321-N1 [24]) | Selectivity ratio (1321-N1 [25]) | Selectivity ratio (1321-N1 [26]) | Selectivity ratio (1321-N1 [27]) | Selectivity ratio (1321-N1 [28]) | Selectivity ratio (1321-N1 [29]) | Selectivity ratio (1321-N1 [30]) | Selectivity ratio (1321-N1 [31]) | Selectivity ratio (1321-N1 [32]) | Selectivity ratio (1321-N1 [33]) | Selectivity ratio (1321-N1 [34]) | Selectivity ratio (1321-N1 [35]) | Selectivity ratio (1321-N1 [36]) | Selectivity ratio (1321-N1 [37])
63%: recovery [12]
inactive: Activity [16]
